In experiment [1] the target is T1, Mineralocorticoid receptor (Homo sapiens, UniProt P08235).
T1 sequence (P08235 whole entry): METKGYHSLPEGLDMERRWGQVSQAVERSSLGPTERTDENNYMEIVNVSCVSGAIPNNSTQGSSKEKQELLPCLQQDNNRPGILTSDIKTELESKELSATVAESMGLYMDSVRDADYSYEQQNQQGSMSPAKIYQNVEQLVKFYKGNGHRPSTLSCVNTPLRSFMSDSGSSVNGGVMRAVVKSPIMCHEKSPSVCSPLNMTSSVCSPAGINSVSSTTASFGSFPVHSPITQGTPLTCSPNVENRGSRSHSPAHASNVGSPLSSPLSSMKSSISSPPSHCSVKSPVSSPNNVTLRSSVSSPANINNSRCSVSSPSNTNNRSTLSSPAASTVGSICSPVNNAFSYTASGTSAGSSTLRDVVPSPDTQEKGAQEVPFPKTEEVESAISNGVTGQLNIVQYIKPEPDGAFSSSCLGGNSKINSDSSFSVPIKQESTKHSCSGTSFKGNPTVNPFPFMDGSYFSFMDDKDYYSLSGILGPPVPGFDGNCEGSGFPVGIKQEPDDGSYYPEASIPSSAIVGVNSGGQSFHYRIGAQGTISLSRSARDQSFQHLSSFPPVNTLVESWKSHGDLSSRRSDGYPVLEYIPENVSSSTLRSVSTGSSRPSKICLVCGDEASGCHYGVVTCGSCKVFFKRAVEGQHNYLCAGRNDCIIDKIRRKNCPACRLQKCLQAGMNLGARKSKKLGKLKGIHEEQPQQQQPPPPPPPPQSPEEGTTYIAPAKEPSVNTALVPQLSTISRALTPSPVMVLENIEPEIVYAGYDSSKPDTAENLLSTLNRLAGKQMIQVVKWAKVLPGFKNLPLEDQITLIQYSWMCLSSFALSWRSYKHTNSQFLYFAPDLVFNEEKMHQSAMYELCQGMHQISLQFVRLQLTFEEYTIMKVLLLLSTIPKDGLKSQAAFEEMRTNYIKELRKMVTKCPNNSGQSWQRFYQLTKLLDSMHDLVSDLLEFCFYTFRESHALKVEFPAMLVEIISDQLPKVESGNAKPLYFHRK
As to the kind of experiment: Binding affinity to human recombinant mineralocorticoid receptor expressed in baculovirus infected Sf9 cells. The essentials: (§1)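 Extracts of Sf9 cells infected with recombinant baculovirus encoding the human receptor served as receptor source for competitive binding. Run in duplicate; pIC50 derived, value error stated as 0.2.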

In experiment [2] the target is T2, Glucocorticoid receptor (Homo sapiens, UniProt P04150).
T2 sequence (P04150 whole entry): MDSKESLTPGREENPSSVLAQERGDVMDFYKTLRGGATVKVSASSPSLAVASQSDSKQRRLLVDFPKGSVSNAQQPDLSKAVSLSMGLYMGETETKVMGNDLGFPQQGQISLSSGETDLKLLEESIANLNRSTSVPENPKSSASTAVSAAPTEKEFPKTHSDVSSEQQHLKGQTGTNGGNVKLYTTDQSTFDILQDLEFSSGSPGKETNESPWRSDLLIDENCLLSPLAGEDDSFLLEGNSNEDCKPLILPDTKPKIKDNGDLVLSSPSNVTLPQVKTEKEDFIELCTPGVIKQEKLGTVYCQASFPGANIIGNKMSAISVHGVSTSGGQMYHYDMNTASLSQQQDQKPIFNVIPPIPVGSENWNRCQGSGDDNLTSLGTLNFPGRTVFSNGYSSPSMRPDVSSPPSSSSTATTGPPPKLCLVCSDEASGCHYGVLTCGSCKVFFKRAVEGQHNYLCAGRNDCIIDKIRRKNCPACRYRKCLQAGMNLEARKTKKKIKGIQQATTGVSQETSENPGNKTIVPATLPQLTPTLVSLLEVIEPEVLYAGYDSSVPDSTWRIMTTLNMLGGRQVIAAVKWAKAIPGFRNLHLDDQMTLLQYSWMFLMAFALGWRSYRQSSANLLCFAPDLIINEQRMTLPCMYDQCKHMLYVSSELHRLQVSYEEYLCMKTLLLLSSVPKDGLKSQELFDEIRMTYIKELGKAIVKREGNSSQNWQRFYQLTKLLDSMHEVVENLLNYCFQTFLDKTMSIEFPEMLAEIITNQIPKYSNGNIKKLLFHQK
As to the kind of experiment: Binding affinity to human recombinant glucocorticoid receptor expressed in baculovirus infected Sf9 cells.

A further experiment deals with T3, Androgen receptor (Homo sapiens, UniProt P10275).
T3 sequence (P10275 whole entry): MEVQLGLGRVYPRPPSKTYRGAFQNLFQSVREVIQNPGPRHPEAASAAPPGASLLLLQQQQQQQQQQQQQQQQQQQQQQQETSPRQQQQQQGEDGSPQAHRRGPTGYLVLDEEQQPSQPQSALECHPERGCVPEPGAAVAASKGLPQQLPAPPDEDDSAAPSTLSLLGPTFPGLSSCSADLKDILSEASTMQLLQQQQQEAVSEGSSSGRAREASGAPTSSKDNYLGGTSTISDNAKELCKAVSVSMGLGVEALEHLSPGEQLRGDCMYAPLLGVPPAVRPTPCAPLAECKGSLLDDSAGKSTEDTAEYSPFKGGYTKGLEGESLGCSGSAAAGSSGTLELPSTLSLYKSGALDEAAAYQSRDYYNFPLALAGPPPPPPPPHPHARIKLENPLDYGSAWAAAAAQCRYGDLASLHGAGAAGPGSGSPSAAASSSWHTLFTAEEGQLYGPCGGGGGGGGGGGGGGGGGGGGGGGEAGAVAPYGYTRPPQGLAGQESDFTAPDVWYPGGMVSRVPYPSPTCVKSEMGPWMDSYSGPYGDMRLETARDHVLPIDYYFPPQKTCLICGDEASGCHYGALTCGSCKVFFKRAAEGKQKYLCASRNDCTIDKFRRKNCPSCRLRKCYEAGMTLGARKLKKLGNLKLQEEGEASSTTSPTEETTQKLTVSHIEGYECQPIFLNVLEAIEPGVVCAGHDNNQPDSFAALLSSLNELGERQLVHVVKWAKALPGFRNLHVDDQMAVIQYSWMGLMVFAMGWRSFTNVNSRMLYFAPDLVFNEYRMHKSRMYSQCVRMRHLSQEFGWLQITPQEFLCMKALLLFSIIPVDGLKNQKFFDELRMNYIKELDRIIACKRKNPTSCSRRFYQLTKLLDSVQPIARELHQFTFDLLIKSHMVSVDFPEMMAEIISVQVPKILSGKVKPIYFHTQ
Description: Binding affinity to human recombinant androgen receptor expressed in baculovirus infected Sf9 cells.

Another experiment concerns the target T4, Progesterone receptor (Homo sapiens, UniProt P06401).
T4 sequence (P06401 whole entry): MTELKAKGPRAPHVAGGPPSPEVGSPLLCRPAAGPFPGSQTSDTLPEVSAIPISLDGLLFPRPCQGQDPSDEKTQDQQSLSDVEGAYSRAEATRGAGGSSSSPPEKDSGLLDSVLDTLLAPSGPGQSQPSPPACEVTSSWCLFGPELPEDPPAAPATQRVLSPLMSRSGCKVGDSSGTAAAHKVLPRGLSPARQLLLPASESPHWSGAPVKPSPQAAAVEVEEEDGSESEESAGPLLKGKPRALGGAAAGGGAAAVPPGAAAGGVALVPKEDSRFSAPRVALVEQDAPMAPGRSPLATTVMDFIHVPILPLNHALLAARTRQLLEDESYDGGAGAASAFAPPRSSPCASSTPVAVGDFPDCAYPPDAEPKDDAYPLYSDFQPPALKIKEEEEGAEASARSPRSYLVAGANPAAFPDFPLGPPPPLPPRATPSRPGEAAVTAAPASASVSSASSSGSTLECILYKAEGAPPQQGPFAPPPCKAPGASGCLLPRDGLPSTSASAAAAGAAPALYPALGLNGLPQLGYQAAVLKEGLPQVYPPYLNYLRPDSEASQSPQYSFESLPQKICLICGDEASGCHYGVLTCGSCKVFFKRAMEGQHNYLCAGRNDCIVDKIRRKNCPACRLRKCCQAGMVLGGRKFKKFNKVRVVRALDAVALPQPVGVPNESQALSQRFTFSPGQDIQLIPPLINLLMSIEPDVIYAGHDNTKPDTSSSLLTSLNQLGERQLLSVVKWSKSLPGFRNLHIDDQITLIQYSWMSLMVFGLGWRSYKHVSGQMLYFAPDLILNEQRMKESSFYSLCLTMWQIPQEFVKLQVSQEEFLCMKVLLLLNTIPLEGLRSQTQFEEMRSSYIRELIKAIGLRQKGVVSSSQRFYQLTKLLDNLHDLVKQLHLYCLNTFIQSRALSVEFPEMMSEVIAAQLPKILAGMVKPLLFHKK
As to the kind of experiment: Binding affinity to human recombinant progesterone receptor expressed in baculovirus infected Sf9 cells. The essentials:
as §1

Experiment [3] has as its target T2, Glucocorticoid receptor. As to the kind of experiment: Transrepression activity at glucocorticoid receptor-mediated antiinflammatory activity in human THP1 cells assessed as inhibition of LPS-induced IL-8 production. The class given is cell-based, THP-1.
The target in experiment [4] is T2, Glucocorticoid receptor. As to the kind of experiment: Transactivation activity at glucocorticoid receptor in human HeLa cells assessed as induction of MMTV promoter activity by luciferase reporter gene assay. Format: cell-based. A general note: Reporter assays use an easily measured gene product as a stand-in for the process of interest.
The target in experiment [5] is T2, Glucocorticoid receptor. As to the kind of experiment: Transrepression activity at glucocorticoid receptor-mediated antiinflammatory activity in human HeLa cells assessed as inhibition of TPA-induced collagenase promoter activity by luciferase reporter gene assay. Format: cell-based.

A value given as a limit tells only on which side of the number the result lay.

The term IC50 denotes the concentration needed to halve the response being measured. Turning to `CC(C)(CC(O)(CNc1cccc2ccccc12)C(F)(F)F)c1cc(F)ccc1O` (stereo not drawn), the IC50 is more than 1 µM in experiment [1]; 0.0158 µM at Glucocorticoid receptor [2]; more than 1 µM at Androgen receptor; more than 1 µM at Progesterone receptor; more than 1 µM on Glucocorticoid receptor [3].

As to `COc1ccc(F)cc1C(C)(C)CC(O)(CNc1cccc2ncccc12)C(F)(F)F` (stereo not drawn), the IC50 in experiment [1] is more than 1 µM; at Glucocorticoid receptor [2], 0.02 µM; at Androgen receptor it was more than 1 µM; on Progesterone receptor it was 1 µM; on Glucocorticoid receptor [3], 0.0251 µM.

For orientation: EC50 means the concentration giving half of the maximal effect. In the case of `Cc1noc(=O)c2ccc(NC(=O)C(O)(CC(C)(C)c3cc(F)ccc3O)C(F)(F)F)cc12` (stereo not drawn), on Glucocorticoid receptor [4], the EC50 is 0.0251 µM. Besides, the IC50 in experiment [1] is 0.00126 µM; at Glucocorticoid receptor [2] it was 0.00316 µM; at Glucocorticoid receptor [5], 0.01 µM; on Androgen receptor, 0.158 µM; at Progesterone receptor it was 0.00794 µM; on Glucocorticoid receptor [3] it was 0.0501 µM.

As to `Cc1noc(=O)c2ccc(NC(=O)C(O)(CC(C)(C)c3cccc4c3OCC4)C(F)(F)F)cc12` (stereo not drawn), the IC50 in experiment [1] is 0.0794 µM; at Androgen receptor it was 0.631 µM.

In the case of `Cc1ccc2c(NCC(O)(CC(C)(C)c3cc(F)ccc3O)C(F)(F)F)cccc2n1` (stereo not drawn), the EC50 on Glucocorticoid receptor [4] is 0.0126 µM. For the same compound, the IC50 in experiment [1] is more than 1 µM; on Glucocorticoid receptor [2], 0.00631 µM; at Glucocorticoid receptor [5] it was 0.00316 µM; on Androgen receptor it was more than 1 µM; on Progesterone receptor, more than 1 µM; on Glucocorticoid receptor [3] it was 0.00501 µM.

`COc1ccc(F)cc1C(C)(C)CC(O)(CNc1cccc2ccccc12)C(F)(F)F` (stereo not drawn): the IC50 (in experiment [1]; at Glucocorticoid receptor [2]; on Androgen receptor; at Progesterone receptor) was more than 1 µM each time.

Take `COc1ccc(F)cc1C(C)(C)CC(O)(C(=O)Nc1ccc2c(=O)onc(C)c2c1)C(F)(F)F` (stereo not drawn): the half-inhibitory concentration (IC50) is 0.00794 µM in experiment [1], 0.001 µM at Glucocorticoid receptor [2], 0.501 µM at Androgen receptor and 0.0126 µM at Progesterone receptor.

As to `C[C@@H]1C[C@H]2[C@@H]3CCC4=CC(=O)C=C[C@]4(C)[C@@]3(F)[C@@H](O)C[C@]2(C)[C@@]1(O)C(=O)CO` [DEXAMETHASONE], the IC50 on Progesterone receptor was more than 1 µM.

On to `COc1ccc(F)cc1C(C)(C)CC(O)(CNc1ccc2c(=O)onc(C)c2c1)C(F)(F)F` (stereo not drawn), for which the IC50 in experiment [1] is more than 1 µM; on Glucocorticoid receptor [2], 0.01 µM; at Androgen receptor it was more than 1 µM; at Progesterone receptor, 0.0158 µM.

Regarding `COc1ccc(F)cc1C(C)(C)CC(O)(CNc1cccc2nc(C)ccc12)C(F)(F)F` (stereo not drawn), the EC50 at Glucocorticoid receptor [4] was 0.0251 µM. Besides, the IC50 is more than 1 µM in experiment [1]; 0.000631 µM on Glucocorticoid receptor [2]; 0.002 µM on Glucocorticoid receptor [5]; more than 1 µM on Androgen receptor; more than 1 µM at Progesterone receptor; 0.0251 µM on Glucocorticoid receptor [3].

For the compound `CC(C)(CC(O)(CNc1cccc2ncccc12)C(F)(F)F)c1cc(F)ccc1O` (stereo not drawn), the EC50 at Glucocorticoid receptor [4] is 0.0794 µM. Also, the IC50 in experiment [1] is more than 1 µM; on Glucocorticoid receptor [2], 0.001 µM; at Glucocorticoid receptor [5] it was 0.00631 µM; on Androgen receptor it was more than 1 µM; at Progesterone receptor, more than 1 µM; at Glucocorticoid receptor [3], 0.02 µM.
